For experiment [1], the system named is Mus musculus. Nature of the experiment: Inhibition of apomorphine-induced climbing following s.c. administration in mice. It counts as functional. The conditions noted are these: sc. The procedure, abridged:
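Male Bom:NMRI mice, n=10 per group, received saline or drug sc 50 min before the trial and apomorphine 2 mg/kg sc 20 min before it. Each mouse was placed alone in a cylindrical wire cage, and climbing time over a 60-s trial was recorded automatically. ED50 and 95% confidence limits came from logistic nonlinear regression over 3-4 doses.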

Experiment [2] is described as follows: In vitro inhibition of [3H]Oxo-Mas binding to M2 and M4 receptors in rat brain homogenate.
Experiment [3] concerns Rattus norvegicus. Briefly: Inhibition of conditioned avoidance response in rat following s.c. administration. The conditions noted are these: sc. It counts as functional. Summed up: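 Rats were tested sc over a full dose range in the conditioned avoidance model, six rats per point, up to 50 trials per session. ED50 is the dose giving 50% of the drug's maximal effect on avoidance responding.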

The test system of experiment [4] is Mus musculus. Nature of the experiment: Salivation after subcutaneous administration in mice. In kind it is functional. The conditions noted are these: sc. Summed up:
(§1)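 Mice received saline or drug sc. Side effects were scored 30 min after injection on a three-grade scale and expressed as percent of the maximum possible score. ED50 was obtained by graphic interpolation of the dose-response curve.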

Experiment [5] relates to Rattus norvegicus. Nature of the experiment: Conditioned avoidance responding in rat after subcutaneous administration (1 mg/kg); expressed as avoidance response/response failure; 18/21. It counts as functional, organism-based.
Experiment [6] deals with Mus musculus. Nature of the experiment: Tremor after subcutaneous administration in mice was determined. In kind it is functional. The conditions noted are these: sc. The procedure, abridged: as §1
The test system of experiment [7] is Rattus norvegicus. Nature of the experiment: Conditioned avoidance responding in rat after subcutaneous administration (0.3 mg/kg); expressed as avoidance response/response failure; 24/63. In kind it is functional, organism-based. The procedure, abridged: (§2)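 Single-dose screen in rats, given sc at the dose listed in each line. Each session typically ran 50 trials. Percent avoidance responses and percent response failures were recorded.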

Experiment [8] has as its system Rattus norvegicus. Nature of the experiment: Conditioned avoidance responding in rat after subcutaneous administration (1 mg/kg); expressed as avoidance response/response failure. In kind it is functional. The procedure, abridged: as §2
Experiment [9] deals with Rattus norvegicus. Briefly: Conditioned avoidance responding in rat after subcutaneous administration (3 mg/kg); expressed as avoidance response/response failure. In kind it is functional. The procedure, abridged: as §2
For experiment [10], the system named is Rattus norvegicus. Nature of the experiment: Conditioned avoidance responding in rat after subcutaneous administration (0.3 mg/kg); expressed as avoidance response/response failure; 9/55. In kind it is functional, organism-based.
In experiment [11] the test system is Rattus norvegicus. Briefly: Conditioned avoidance responding in rat after subcutaneous administration (0.3 mg/kg); expressed as avoidance response/response failure; 29/19. In kind it is functional, organism-based.
The test system of experiment [12] is Rattus norvegicus. Nature of the experiment: Conditioned avoidance responding in rat after subcutaneous administration (0.3 mg/kg); expressed as avoidance response/response failure; 3/41. In kind it is functional, organism-based.
Experiment [13] has as its system Rattus norvegicus. Briefly: Conditioned avoidance responding in rat after subcutaneous administration (3 mg/kg); expressed as avoidance response/response failure; 48/20. In kind it is functional, organism-based. The procedure, abridged:
as §2

The nature of experiment [14]: In vitro inhibition of [3H]Oxo-Mas binding to M2 and M4 receptors in rat brain homogenate. The source holds these as a separate data set.
The test system of experiment [15] is Rattus norvegicus. Briefly: Conditioned avoidance responding in rat after subcutaneous administration (0.3 mg/kg); expressed as avoidance response/response failure; 16/1. In kind it is functional, organism-based. Summed up:
as §2

Molecules are shown by their SMILES. pIC50: −log10 of the molar value. The source made the active and inactive calls. The rule behind the calls is not given here. Where only a bound is given, the exact number is not on record here.

For `CCSc1nsnc1C1CN2CCC[C@H]1C2` (some centres not stated), the ED50 in the experiment with Mus musculus [1] came to 0.047 mg/kg; in the experiment on Rattus norvegicus [3] it was 0.045 mg/kg. Also, the pIC50 in [2] is 8.89.

On to `CSc1nsnc1C1CN2CCC[C@H]1C2` (some centres not stated), for which the ED50 turned out to be 0.2 mg/kg with Mus musculus [1] and 0.14 mg/kg in the experiment with Rattus norvegicus [3]. The compound also showed a pIC50 in experiment [2] of 8.54.

As for `CC[C@@H]1C(=O)OC[C@@H]1Cc1cncn1C` [PILOCARPINE], the ED50 with Mus musculus [1] was 3.87 mg/kg; in the experiment on Mus musculus [4], 4 mg/kg; with Rattus norvegicus [3], 4.5 mg/kg; in the experiment on Mus musculus [6], over 10 mg/kg. The compound also gave a pIC50 in experiment [2] of 7.17. For the same compound, the Activity result in the experiment on Rattus norvegicus [5] is “Weak activity”.

Turning to `O=C1CCCN1CC#CCN1CCCC1` [OXOTREMORINE], the ED50 in the experiment on Mus musculus [1] is 0.09 mg/kg; with Mus musculus [4] it was 0.2 mg/kg; in the experiment on Rattus norvegicus [3], 0.3 mg/kg; in the experiment with Mus musculus [6], 0.24 mg/kg. For the same compound, the pIC50 in experiment [2] is 8.30. Moreover, the outcome with Rattus norvegicus [7] was inactive.

As for `CCCSc1nsnc1C1CN2CCC[C@H]1C2` (some centres not stated), the ED50 in the experiment with Mus musculus [1] and in the experiment on Rattus norvegicus [3] was 0.056 mg/kg in each case. Moreover, the pIC50 in experiment [2] is 8.85. The same compound yielded an Activity in the experiment on Rattus norvegicus [8] of 41%.

Take `CCCCSc1nsnc1[C@@H]1CN2CCC[C@@H]1C2`: in experiment [2], the pIC50 was 8.00. This compound registered an Activity in the experiment on Rattus norvegicus [9] of 86%. Besides, the ED50 in the experiment with Rattus norvegicus [3] is over 3 mg/kg.

Regarding `O=C(CCCN1CCC(O)(c2ccc(Cl)cc2)CC1)c1ccc(F)cc1` [HALOPERIDOL], the ED50 in the experiment on Mus musculus [1] was found to be 0.08 mg/kg; with Rattus norvegicus [3] it was 0.11 mg/kg. The outcome in the experiment on Rattus norvegicus [10] was inactive.

`CCCCCCSc1nsnc1C1CN2CCC[C@H]1C2` (some centres not stated): the ED50 in the experiment on Mus musculus [1] was 0.06 mg/kg; in the experiment on Rattus norvegicus [3] it was 0.1 mg/kg. In experiment [2], this compound had a pIC50 of 8.48. The Activity result in the experiment on Rattus norvegicus [11] was “Weak activity”.

On to `CCCSc1nsnc1[C@H]1CN2CCC[C@H]1C2`, for which the ED50 with Mus musculus [1] was 2.21 mg/kg; in the experiment with Mus musculus [4], over 30 mg/kg; with Rattus norvegicus [3] it was over 3 mg/kg; in the experiment with Mus musculus [6] it was over 30 mg/kg. This compound also showed a negative logarithm of the IC50 (pIC50) in experiment [2] of 8.44. This compound also had an Activity in the experiment with Rattus norvegicus [9] of 86%.

For the compound `CCCSc1nsnc1[C@@H]1CN2CCC[C@@H]1C2`, the ED50 in the experiment on Mus musculus [1] was 2.2 mg/kg; in the experiment on Mus musculus [4], over 30 mg/kg; with Rattus norvegicus [3] it was over 3 mg/kg; with Mus musculus [6], over 30 mg/kg. The same compound showed a pIC50 in experiment [2] of 7.88. Also, in the experiment on Rattus norvegicus [9], the Activity stood at 51%.

On to `CCCSc1nsnc1[C@H]1CN2CCC[C@@H]1C2`, for which the ED50 in the experiment with Mus musculus [1] is 0.021 mg/kg; with Mus musculus [4], over 3 mg/kg; with Rattus norvegicus [3], 0.013 mg/kg; in the experiment on Mus musculus [6], 2.2 mg/kg. The same compound gave a pIC50 in experiment [2] of 9.19. In the experiment with Rattus norvegicus [9], the Activity was 31%.

As for `CCCCSc1nsnc1C1CN2CC[C@@H]1C2` (some centres not stated), the pIC50 in experiment [2] was 8.38. In the experiment with Rattus norvegicus [9], this compound returned an Activity of 100%. This compound yielded a median effective dose (ED50) in the experiment with Rattus norvegicus [3] of over 1 mg/kg.

On to `CCCSc1nsnc1[C@@H]1CN2CCC[C@H]1C2`, for which the ED50 is 0.17 mg/kg in the experiment with Mus musculus [1], over 3 mg/kg in the experiment with Mus musculus [4], 0.03 mg/kg in the experiment on Rattus norvegicus [3] and 1.3 mg/kg in the experiment with Mus musculus [6]. The compound further gave a negative-log IC50 (pIC50) in experiment [2] of 9.19. In the experiment on Rattus norvegicus [9], this compound yielded an Activity of 39%.

The compound `CCCCSc1nsnc1C1CN2CCC1CC2` (configuration not stated) [VEDACLIDINE] gave a pIC50 in experiment [2] of 8.66. The same compound returned an Activity in the experiment with Rattus norvegicus [9] of 18%. The median effective dose (ED50) in the experiment with Rattus norvegicus [3] was determined as 0.1 mg/kg.

Take `CCCCSc1nsnc1[C@@H]1CN2CCC[C@H]1C2`: the ED50 with Mus musculus [1] is 0.026 mg/kg; with Mus musculus [4], over 3 mg/kg; in the experiment with Rattus norvegicus [3] it was 0.018 mg/kg; with Mus musculus [6] it was over 3 mg/kg. The pIC50 in experiment [2] was 9.28. This compound displayed an Activity with Rattus norvegicus [8] of 8%.

Consider `CCCCCSc1nsnc1C1CN2CCC[C@H]1C2` (some centres not stated), for which the ED50 with Mus musculus [1] was 0.054 mg/kg; in the experiment on Rattus norvegicus [3] it was 0.065 mg/kg. For the same compound, in the experiment with Rattus norvegicus [12], the outcome was inactive. In addition, in experiment [2], the pIC50 is 8.60.

Take `CCCCSc1nsnc1C1CN2CC[C@H]1C2` (some centres not stated): the pIC50 in [2] is 8.89. The compound also came in with an Activity in the experiment with Rattus norvegicus [9] of 0%. The 50% effective dose (ED50) with Rattus norvegicus [3] was under 1 mg/kg.

For the compound `CCCCSc1nsnc1[C@H]1CN2CCC[C@H]1C2`, the median effective dose (ED50) in the experiment on Mus musculus [1] is over 1 mg/kg; in the experiment on Mus musculus [4], over 1 mg/kg; with Rattus norvegicus [3], over 3 mg/kg; with Mus musculus [6], over 1 mg/kg. This compound also had a pIC50 in experiment [2] of 8.64. For the same compound, in the experiment on Rattus norvegicus [13], the Activity result was “Weak activity”.

In experiment [2], `CCCCSc1nsnc1C1CN2CCC[C@@H]1C2` (some centres not stated) showed a pIC50 of 8.21. Besides, the Activity with Rattus norvegicus [9] is recorded as 97%. This compound also came in with an ED50 with Rattus norvegicus [3] of over 3 mg/kg.

Turning to `CCCCSc1nsnc1C1=CCCN(C)C1`, the Activity in the experiment with Rattus norvegicus [9] came out at 57%. This compound also yielded an ED50 in the experiment on Rattus norvegicus [3] of 2.8 mg/kg. In [14], this compound had a pIC50 of 8.89.

As for `CCCCSc1nsnc1[C@H]1CN2CCC[C@@H]1C2`, the ED50 in the experiment on Mus musculus [1] is 0.012 mg/kg; in the experiment on Mus musculus [4], over 0.3 mg/kg; in the experiment on Rattus norvegicus [3], 0.017 mg/kg; in the experiment with Mus musculus [6], over 0.3 mg/kg. The same compound had a pIC50 in [2] of 9.30. Also, the outcome with Rattus norvegicus [15] was Active.

In the case of `CCCCSc1nsnc1C1CN2CCC[C@H]1C2` (some centres not stated), the ED50 was 0.045 mg/kg in the experiment with Mus musculus [1] and 0.007 mg/kg in the experiment on Rattus norvegicus [3]. This compound gave a pIC50 in experiment [2] of 9.33. In addition, the Activity with Rattus norvegicus [8] was found to be 32%.

In general, ED50 refers to the dose that gives a 50% effect, or the effect in half of the subjects. The pIC50 is the negative decadic logarithm of the IC50, by convention in mol/L. Low values mean a large IC50, high ones a small IC50.

Source of the values: ChEMBL document CHEMBL1131590, “Muscarinic agonists with antipsychotic-like activity: structure-activity relationships of 1,2,5-thiadiazole analogues with functional dopamine antagonist activity” (J Med Chem, 1998).
